ChEMBL document CHEMBL1136224, “De novo synthesis of two new cytotoxic tiazofurin analogues with modified sugar moieties” (Bioorg Med Chem Lett, 2003)

Legend:
Format in all cases: functional, cell-based
Conditions in all cases: Homo sapiens
HL-60 = test: Concentration required to inhibit HL-60 cell growth
Procedure, shortened: (§1)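 MTT assay after 24 h incubation with compound, top tested concentration 1000 µM. IC50 = concentration giving 50% inhibition of cell growth relative to untreated control. Human lines: myelogenous leukaemia K562, promyelocytic leukaemia HL60, colon adenocarcinoma HT29, breast adenocarcinoma MCF7, normal foetal lung MRC-5.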

HT-29 = test: Concentration required to inhibit HT-29 cell growth; procedure, shortened: as §1
K562 = test: Concentration required to inhibit K562 cell growth; procedure, shortened: as §1
MCF7 = test: Concentration required to inhibit MCF-7 cell growth; procedure, shortened: as §1
MRC5 = test: Concentration required to inhibit MRC-5 cell growth; procedure, shortened: as §1

IC50 (HL-60) [µM] | IC50 (HT-29) [µM] | IC50 (K562) [µM] | IC50 (MCF7) [µM] | Compound | IC50 (MRC5) [µM]
10.5 | 0.91 | 96.6 | > 1000 | NC(=O)c1csc([C@@H]2O[C@H](CO)[C@@H](F)[C@H]2O)n1 | > 1000
9.32 | 1.01 | 4.16 | 8.49 | NC(=O)c1csc([C@@H]2O[C@H](CO)[C@@H](O)[C@H]2O)n1 [TIAZOFURIN] | 0.85
1000 | 1 | 0.095 | > 1000 | CC(=O)N[C@H]1[C@@H](O)[C@H](c2nc(C(N)=O)cs2)O[C@@H]1CO | 89.7
